Results reported in ChEMBL document CHEMBL5512642, “Novel triterpenoid pyrones, phthalimides and phthalates are selectively cytotoxic in CCRF-CEM cancer cells - Synthesis, potency, and mitochondrial mechanism of action” (Eur J Med Chem, 2024).
Calls of active or inactive are those of the source. The calls are words filed in the database; no cut-off is given here.

Experiments:
CCRF-CEM [1] = assay: Induction of apoptosis in human CCRF-CEM cells assessed as reduction in caspase-3 expression at 5 time of IC50 incubated for 24 hrs by Western blot analysis; assay type: functional, cell-based
Method in brief: (§1)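 Lysate 20 µg protein per lane on SDS-PAGE, transferred to nitrocellulose, blocked in 5% BSA/TBS-Tween. Probed overnight at 4 °C with anti-caspase-3, Bcl-2, Bcl-XL, β-actin, then HRP secondary 1 h. ECL chemiluminescence detection.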

[2] = Metabolic stability in human liver microsomes assessed as compound remaining at measured at 15 mins in presence of NADPH by RF-MS analysis; assay type: ADME, Microsome; conditions: read-out: Stability
Method in brief: (§2)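 Human liver microsomes with NADPH cofactor to assess phase I oxidation. Compound remaining sampled at 15, 30 and 60 min; intrinsic clearance derived and categorized. Run in triplicate.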

CCRF-CEM [3] = assay: Induction of apoptosis in human CCRF-CEM cells assessed as viable cells at 5 time IC50 incubated for 24 hrs by Annexin V and propidium iodide staining based flow cytometry analysis (reference value: 98%); assay type: functional
U2OS = assay: Cytotoxicity against human U2OS cells assessed as reduction in cell viability incubated for 72 hrs by MTS assay; assay type: functional, cell-based
[4] = Apparent permeability of the compound in MDCK-MDR1 cells at 10 uM incubated for 1 hr by RF-MS analysis; assay type: ADME, cell-based, Canis lupus familiaris; conditions: dog
Method in brief: (§3)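 Caco-2 and MDCK-MDR1 monolayers; transport measured in both directions, apical→basolateral and basolateral→apical. Efflux ratio taken from the two directions; ER > 2 counted as active efflux. Compound recovery reported. Cell-based permeability runs done in duplicate.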

[5] = Stability in human plasma assessed as compound remaining measured 120 mins by RF-MS analysis; assay type: ADME, cell-free; conditions: read-out: Stability
Method in brief: (§4)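 Compounds incubated in human plasma in vitro for up to 2 h. Percent remaining sampled at 15, 30, 60 and 120 min. Run in triplicate.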

CCRF-CEM [6] = assay: Induction of mitochondrial membrane potential loss in human CCRF-CEM cells assessed as cells with depolarized mitochondria (P2 gate) by measuring green fluorescence intensity at 1 time IC50 incubated for 24 hrs by JC-1 staining based flow cytometry (reference value: 2.1%)
CCRF-CEM [7] = assay: Induction of apoptosis in human CCRF-CEM cells assessed as reduction in Bcl-XL expression at 5 time of IC50 incubated for 24 hrs by Western blot analysis; assay type: functional, cell-based; method in brief: as §1
[8] = Cytotoxicity against human MRC5 cells assessed as reduction in cell viability incubated for 72 hrs by MTS assay; assay type: toxicity, cell-based
[9] = Apparent permeability of the compound across apical to basolateral side in human Caco-2 cells assessed as compound recovery; assay type: ADME, cell-based; conditions: read-out: Activity; method in brief: as §3
CCRF-CEM [10] = assay: Antiproliferative activity against human CCRF-CEM cells assessed as reduction BruD positive cell at 1 time of IC50 by BrdU incorporation assay; assay type: functional, cell-based
Method in brief: (§5)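 Mitotic fraction scored with the pH3 Ser10 marker and DNA synthesis with BrdU incorporation. For transcription, cells received a short BrU pulse after the 24 h pre-incubation. Read by flow cytometry against untreated cells.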

CCRF-CEM [11] = assay: Induction of apoptosis in human CCRF-CEM cells assessed as necrotic cells at 1 time IC50 incubated for 24 hrs by Annexin V and propidium iodide staining based flow cytometry analysis (reference value: 0.1%); assay type: functional
CCRF-CEM [12] = assay: Induction of apoptosis in human CCRF-CEM cells assessed as early apoptotic cells at 5 time IC50 incubated for 24 hrs by Annexin V and propidium iodide staining based flow cytometry analysis (reference value: 1.4%); assay type: functional
CCRF-CEM [13] = assay: Induction of mitochondrial membrane potential loss in human CCRF-CEM cells assessed as cells with depolarized mitochondria (P2 gate) by measuring green fluorescence intensity at 5 time IC50 incubated for 24 hrs by JC-1 staining based flow cytometry (reference value: 2.1%)
CEM-DNR = assay: Cytotoxicity against human CEM-DNR cells assessed as reduction in cell viability incubated for 72 hrs by MTS assay; assay type: functional, cell-based
K562 = assay: Cytotoxicity against human K562 cells assessed as reduction in cell viability incubated for 72 hrs by MTS assay; assay type: functional, cell-based; conditions: K562, 72 h
[14] = Cytotoxicity against human K562-Tax cells assessed as reduction in cell viability incubated for 72 hrs by MTS assay; assay type: functional, cell-based
CCRF-CEM [15] = assay: Induction of apoptosis in human CCRF-CEM cells assessed as late apoptotic cells at 1 time IC50 incubated for 24 hrs by Annexin V and propidium iodide staining based flow cytometry analysis (reference value: 0.5%); assay type: functional
[16] = Plasma protein binding in human assessed as fraction bound at 10 uM by rapid equilibrium dialysis based RF-MS analysis; assay type: ADME, cell-free; conditions: read-out: PPB (converted)
Method in brief: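 Human plasma protein binding measured by equilibrium dialysis and reported as percent fraction bound. Run in triplicate.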

A549 = assay: Cytotoxicity against human A549 cells assessed as reduction in cell viability incubated for 72 hrs by MTS assay; assay type: functional, cell-based; conditions: A549, 72 h
CCRF-CEM [17] = assay: Cytotoxicity against human CCRF-CEM cells assessed as reduction in cell viability incubated for 72 hrs by MTS assay; assay type: functional, cell-based
CCRF-CEM [18] = assay: Induction of apoptosis in human CCRF-CEM cells assessed as viable cells at 1 time IC50 incubated for 24 hrs by Annexin V and propidium iodide staining based flow cytometry analysis (reference value: 98%); assay type: functional
CCRF-CEM [19] = assay: Antiproliferative activity against human CCRF-CEM cells assessed as reduction cell population at 1 time of IC50 by BrdU incorporation assay; assay type: functional, cell-based; method in brief: as §5
[20] = Metabolic stability in human liver microsomes assessed as compound remaining at measured at 60 mins in presence of NADPH by RF-MS analysis; assay type: ADME, Microsome; conditions: read-out: Stability; method in brief: as §2
HCT-116 = assay: Cytotoxicity against human HCT-116 cells assessed as reduction in cell viability incubated for 72 hrs by MTS assay; assay type: functional, cell-based; conditions: HCT-116, 72 h
[21] = Cytotoxicity against human BJ cells assessed as reduction in cell viability incubated for 72 hrs by MTS assay; assay type: toxicity, cell-based
[22] = Stability in human plasma assessed as compound remaining measured 15 mins by RF-MS analysis; assay type: ADME, cell-free; conditions: read-out: Stability; method in brief: as §4
CCRF-CEM [23] = assay: Antiproliferative activity against human CCRF-CEM cells assessed as inhibition of RNA synthesis at 5 time of IC50 by BrdU incorporation assay; assay type: functional, cell-based; conditions: in the assay text read “BrU incorporation assay” for “BrdU incorporation assay”; method in brief: as §5
HCT 116 TP53(-/-) = assay: Cytotoxicity against human HCT116-p53-null cells assessed as reduction in cell viability incubated for 72 hrs by MTS assay; assay type: functional, cell-based
[24] = Apparent permeability of the compound in human Caco-2 cells; assay type: ADME, cell-based; method in brief: as §3
CCRF-CEM [25] = assay: Antimitotic activity against human CCRF-CEM cells assessed as decrease in cell division at 5 times of IC50; assay type: functional, cell-based; method in brief: as §5
CCRF-CEM [26] = assay: Induction of apoptosis in human CCRF-CEM cells assessed as necrotic cells at 5 time IC50 incubated for 24 hrs by Annexin V and propidium iodide staining based flow cytometry analysis (reference value: 0.; assay type: functional
CCRF-CEM [27] = assay: Induction of apoptosis in human CCRF-CEM cells assessed as reduction in Bcl-2 expression at 5 time of IC50 incubated for 24 hrs by Western blot analysis; assay type: functional, cell-based; method in brief: as §1
[28] = Apparent permeability of the compound across apical to basolateral side in MDCK-MDR1 cells assessed as compound recovery at 10 uM incubated for 1 hr by RF-MS analysis; assay type: ADME, cell-based, Canis lupus familiaris; conditions: dog, read-out: Activity; method in brief: as §3
CCRF-CEM [29] = assay: Induction of apoptosis in human CCRF-CEM cells assessed as late apoptotic cells at 5 time IC50 incubated for 24 hrs by Annexin V and propidium iodide staining based flow cytometry analysis (reference value: 0.5%); assay type: functional
[30] = Stability in human plasma assessed as compound remaining measured 30 mins by RF-MS analysis; assay type: ADME, cell-free; conditions: read-out: Stability; method in brief: as §4
CCRF-CEM [31] = assay: Antiproliferative activity against human CCRF-CEM cells assessed as reduction BruD positive cell at 5 time of IC50 by BrdU incorporation assay; assay type: functional, cell-based; method in brief: as §5
CCRF-CEM [32] = assay: Induction of apoptosis in human CCRF-CEM cells assessed as early apoptotic cells at 1 time IC50 incubated for 24 hrs by Annexin V and propidium iodide staining based flow cytometry analysis (reference value: 1.4%); assay type: functional
[33] = Stability in human plasma assessed as compound remaining measured 60 mins by RF-MS analysis; assay type: ADME, cell-free; conditions: read-out: Stability; method in brief: as §4

Compound: CC(C)[C@@H]1CC[C@]2(C(=O)O)CC[C@]3(C)[C@H](CC[C@@H]4[C@@]5(C)Cc6c(C(F)(F)F)cc(=O)oc6C(C)(C)[C@@H]5CC[C@]43C)[C@@H]12
- Activity (CCRF-CEM [1]): Active
- remaining at 0.25 h [2]: 106%
- Activity (CCRF-CEM [3]): 69.9%
- IC50 (U2OS): 19 µM
- Papp at 1 h, 10 µM [4]: 0.27 ×10⁻⁶ cm/s
- remaining at 2 h [5]: 94.2%
- Activity (CCRF-CEM [6]): 4%
- Activity (CCRF-CEM [7]): Active
- IC50 at 72 h [8]: 27 µM
- recovery [9]: 105%
- Activity (CCRF-CEM [10]): inactive
- Activity (CCRF-CEM [11]): 0%
- Activity (CCRF-CEM [12]): 14.3%
- Activity (CCRF-CEM [13]): 28.6%
- IC50 (CEM-DNR): 4.9 µM
- IC50 (K562): 23 µM
- IC50 [14]: 17 µM
- Activity (CCRF-CEM [15]): 2.8%
- fraction unbound at 10 µM [16]: 0.056
- IC50 (A549): 11 µM
- IC50 (CCRF-CEM [17]): 3.5 µM
- Activity (CCRF-CEM [18]): 92.4%
- Activity (CCRF-CEM [19]): inactive
- remaining at 1 h [20]: 82%
- IC50 (HCT-116): 10 µM
- IC50 at 72 h [21]: > 50 µM
- remaining at 0.25 h [22]: 98.4%
- Activity (CCRF-CEM [23]): Active
- IC50 (HCT 116 TP53(-/-)): 18 µM
- Papp [24]: 0.15 ×10⁻⁶ cm/s
- Activity (CCRF-CEM [25]): Active
- Activity (CCRF-CEM [26]): 0%
- Activity (CCRF-CEM [27]): Active
- recovery at 1 h, 10 µM [28]: 64.8%
- Activity (CCRF-CEM [29]): 15.8%
- remaining at 0.5 h [30]: 97.7%
- Activity (CCRF-CEM [31]): Active
- Activity (CCRF-CEM [32]): 4.8%
- remaining at 1 h [33]: 97.5%
